High-throughput results deposited in PubChem BioAssay by Broad Institute.
ARNT-TACC3 inh: disruptors of human ARNT/TACC3 interaction | Q9Y6A5 | inhibition, % at 9.99 µM | AlphaScreen His-ARNT PAS-B/GST-TACC3 binding, luminescence; TACC3 fragment carries E629A point mutation | actives 0.66% (n = 390,000) | AID 623870;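 active = mean inhibition of replicates at least 50% and at least half of replicates each reaching 50%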
MLL AF4-AF9 inh: blocks AF4 peptide binding to human AF9. AlphaScreen, biotin-AF4 peptide binding to FLAG-AF9. inhibition, % at 10 µM. actives 0.47% (n = 350,000). AID 651704;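 active = every replicate reaching a set inhibition limit, whatever the replicate mean, cut at about 25% in these data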
FN deposition inh: fibronectin deposition inhibition; actives 0.086% (n = 350,000); inhibition, % at 12.6 µM; AH1F fibroblasts, Alexa488-fibronectin deposition fluorescence, overnight;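 active = mean inhibition across replicates of 30% or more, regardless of how many single replicates reach that level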
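Schedule: 1 h cell adhesion before compound, then overnight fibronectin incubation; test system: AH1F fibroblast monolayer depositing Alexa488-labelled fibronectin into matrix; quantity: 10000 AH1F cells per well; probe or stimulus: fluorescent fibronectin at 24 nM final; signal: fluorescence, ex 485 nm, em 525 nm; evaluation: percent inhibition as loss of matrix-bound fibronectin fluorescence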
ERp5 inh: blocks human ERp5 reductase activity on insulin. ERp5 insulin aggregation, absorbance 650 nm, 90 min. inhibition, % at 9.99 µM. actives 0.05% (n = 350,000);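 active = mean replicate inhibition above about 25%, with every replicate also reaching it, limit read from the data, passing the limit was not always enough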
PDI turbidity: blocks human protein disulfide isomerase activity. P07237. AID 588391. PDI insulin aggregation turbidity, A650, 90 min. inhibition, % at 10 µM. actives 0.052% (n = 350,000);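 active = mean inhibition across replicates of 30% or more, whatever share of single replicates reach that level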
Target sequence (P07237 whole entry, looked up): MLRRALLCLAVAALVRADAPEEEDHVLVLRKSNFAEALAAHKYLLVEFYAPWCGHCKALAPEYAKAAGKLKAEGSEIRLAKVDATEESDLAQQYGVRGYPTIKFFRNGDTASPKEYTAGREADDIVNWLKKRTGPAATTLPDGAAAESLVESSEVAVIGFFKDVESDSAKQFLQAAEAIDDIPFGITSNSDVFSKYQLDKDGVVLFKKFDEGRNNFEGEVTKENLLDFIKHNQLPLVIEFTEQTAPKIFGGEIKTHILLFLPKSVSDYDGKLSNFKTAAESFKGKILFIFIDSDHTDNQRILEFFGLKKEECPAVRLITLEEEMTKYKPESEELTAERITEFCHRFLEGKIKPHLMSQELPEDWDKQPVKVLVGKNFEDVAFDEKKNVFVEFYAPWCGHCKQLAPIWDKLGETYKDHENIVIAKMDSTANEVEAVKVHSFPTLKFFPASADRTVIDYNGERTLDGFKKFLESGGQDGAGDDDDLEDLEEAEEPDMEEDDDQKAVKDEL
FGF22 binding: binders of recombinant human FGF22 by thermal shift; SYPRO orange fluorescence; percent of sucrose octasulfate shift, DMSO zero; AID 651658; Q9HCT0; activity (Tm shift, normalised), % at 9.99 µM; actives 1.5% (n = 340,000);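 active = mean Tm shift, scaled 0 neutral to 100 positive control, at about 1.3% or above, every replicate too, limit read from the data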
Target sequence (Q9HCT0 whole entry, looked up): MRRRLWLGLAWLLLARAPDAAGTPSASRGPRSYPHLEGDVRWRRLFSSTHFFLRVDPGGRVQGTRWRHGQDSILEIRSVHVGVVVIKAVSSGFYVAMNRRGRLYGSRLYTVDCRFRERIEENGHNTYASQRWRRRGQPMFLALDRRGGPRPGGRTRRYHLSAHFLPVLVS
Numbers stand for hits. Shown are actives, neighbours in structure and some others; about 2.1% of the full set was active somewhere.

`Cc1cccc(N(CC(=O)NC2CCCCC2)C(=O)c2csnn2)c1` gave ARNT-TACC3 inh inactive, MLL AF4-AF9 inh inactive, FN deposition inh inactive, ERp5 inh inactive, PDI turbidity inactive and FGF22 binding inactive.
O=C(Nc1cccc(Cl)c1)OCCOCCOC(=O)Nc1cccc(Cl)c1 was read as ARNT-TACC3 inh inactive, MLL AF4-AF9 inh inactive, FN deposition inh inactive, ERp5 inh inactive, PDI turbidity inactive and FGF22 binding inactive.
Screening CCOC(=O)C(C)Sc1nc(-c2ccccn2)ncc1OC (centres undefined) returned ARNT-TACC3 inh 59.9, MLL AF4-AF9 inh inactive, ERp5 inh inactive, PDI turbidity inactive and FGF22 binding inactive.
`COc1ccc2cc(CCNC(=O)C(C)C)c(=O)[nH]c2c1` gave ARNT-TACC3 inh inactive, MLL AF4-AF9 inh 31.1, FN deposition inh inactive, ERp5 inh inactive, PDI turbidity inactive and FGF22 binding inactive.
`C[C@]12CCC(=O)C=C1CC[C@@H]1[C@@H]2[C@@H](O)C[C@]2(C=O)[C@@H](C(=O)CO)CC[C@@H]12` gave ARNT-TACC3 inh inactive, MLL AF4-AF9 inh inactive, FN deposition inh inactive, ERp5 inh inactive, PDI turbidity inactive and FGF22 binding inactive.
Cc1ccc(S(=O)(=O)NCC(=O)NCC(=O)OCC(=O)NC(=O)NC(C)(C)C)cc1C was read as ARNT-TACC3 inh inactive, MLL AF4-AF9 inh inactive, FN deposition inh inactive, ERp5 inh inactive, PDI turbidity inactive and FGF22 binding 43.0.
CC1(C)OC2OC(C(=O)N/N=C/c3ccccc3F)C3OC(C)(C)OC3C2O1 (centres undefined) was read as ARNT-TACC3 inh inactive, MLL AF4-AF9 inh inactive, FN deposition inh inactive, ERp5 inh inactive, PDI turbidity inactive and FGF22 binding 44.2.
For COc1cc(/C=N/NC(=O)c2cc[n+]([O-])cc2)ccc1O the results were ARNT-TACC3 inh 76.7, MLL AF4-AF9 inh inactive, FN deposition inh inactive, ERp5 inh inactive, PDI turbidity inactive and FGF22 binding inactive.
`Nc1nonc1-n1nnc(C(=O)N/N=C/c2ccccn2)c1CNc1ccccc1` gave ARNT-TACC3 inh 46.6, MLL AF4-AF9 inh inactive, FN deposition inh inactive, ERp5 inh inactive, PDI turbidity inactive and FGF22 binding inactive.
Screening COCc1[nH][nH]c(=O)c1/C=N/N1CCOCC1 returned ARNT-TACC3 inh inactive, MLL AF4-AF9 inh inactive, FN deposition inh inactive, ERp5 inh inactive, PDI turbidity inactive and FGF22 binding 43.8.
`CCCC(=O)N1CCC2(CC1)CN(C(=O)C1CCC1)[C@@H](CO)c1[nH]c3cc(OC)ccc3c12` gave FN deposition inh inactive and FGF22 binding inactive.
C[C@H]1CCCCO[C@H](CN(C)C(=O)c2ccccc2)[C@@H](C)CN([C@@H](C)CO)C(=O)c2cc(NC(=O)CCCN(C)C)ccc2O1 was read as ARNT-TACC3 inh inactive, MLL AF4-AF9 inh inactive, FN deposition inh inactive, ERp5 inh inactive and FGF22 binding inactive.
For CN(C)CC(=O)Nc1ccc2c(c1)[C@@H]1C[C@H](CC(=O)NCC3CC3)O[C@H](CO)[C@@H]1O2 the results were ARNT-TACC3 inh inactive, MLL AF4-AF9 inh inactive, FN deposition inh inactive, ERp5 inh inactive and FGF22 binding inactive.
Screening COc1ccc(/C=N\NC(=O)c2ccc(Cn3cc(Br)c([N+](=O)[O-])n3)o2)c(OC)c1C returned MLL AF4-AF9 inh inactive, FN deposition inh inactive, ERp5 inh inactive, PDI turbidity inactive and FGF22 binding 44.
`COc1ccc(C(=O)CCc2ccccc2)c(O)c1` gave ARNT-TACC3 inh inactive, MLL AF4-AF9 inh inactive, FN deposition inh inactive, ERp5 inh inactive, PDI turbidity inactive and FGF22 binding inactive.
Screening CN1C(=O)c2cc(NC(=O)c3ccc(F)c(F)c3)ccc2OC[C@@H]2O[C@@H](CC(=O)N3CCOCC3)CC[C@@H]21 returned ARNT-TACC3 inh inactive, MLL AF4-AF9 inh inactive, FN deposition inh inactive, ERp5 inh inactive and FGF22 binding inactive.
`C[C@@H]1CN([C@@H](C)CO)S(=O)(=O)c2ccc(-c3ccncc3)cc2O[C@@H]1CN(C)C(=O)CN(C)C` gave ARNT-TACC3 inh inactive, MLL AF4-AF9 inh inactive, FN deposition inh inactive, ERp5 inh inactive and FGF22 binding inactive.
Screening C[C@H](CO)N1C[C@H](C)[C@H](CN(C)S(=O)(=O)c2ccccc2F)Oc2ncc(C#Cc3ccccc3F)cc2C1=O returned ARNT-TACC3 inh inactive, MLL AF4-AF9 inh inactive, FN deposition inh inactive, ERp5 inh inactive and FGF22 binding inactive.
COc1cc(NC(=O)Cc2c(C(=O)O)n(C)c3ccccc23)cc(OC)c1OC was read as ARNT-TACC3 inh inactive, MLL AF4-AF9 inh inactive, FN deposition inh inactive, ERp5 inh inactive, PDI turbidity inactive and FGF22 binding 43.
C[C@H]1CN([C@@H](C)CO)C(=O)c2cccc(NC(=O)C3CCOCC3)c2O[C@H]1CN(C)CC1CC1 was read as ARNT-TACC3 inh inactive, MLL AF4-AF9 inh inactive, ERp5 inh inactive and FGF22 binding inactive.
`O=C(c1ccc(C(F)(F)F)cc1)C1CCCN(C(=O)CN2CCCC2=O)C1` (centres undefined) gave ARNT-TACC3 inh inactive, MLL AF4-AF9 inh inactive, ERp5 inh inactive, PDI turbidity inactive and FGF22 binding 43.1.
For COc1ccc(S(=O)(=O)N(C)CC(=O)Nc2ccc(C)cc2)cc1OC the results were ARNT-TACC3 inh inactive, MLL AF4-AF9 inh inactive, FN deposition inh inactive, ERp5 inh inactive, PDI turbidity inactive and FGF22 binding 43.0.
Brc1ccc(N/N=C(/N=Nc2nn[nH]n2)c2ccccc2)cc1 was read as ARNT-TACC3 inh inactive, MLL AF4-AF9 inh 41, FN deposition inh inactive, ERp5 inh inactive, PDI turbidity inactive and FGF22 binding inactive.
CO[C@@H]1CN(C)C(=O)c2cc(NS(=O)(=O)Cc3ccccc3)ccc2OC[C@H](C)NC[C@@H]1C was read as ARNT-TACC3 inh inactive, MLL AF4-AF9 inh inactive, FN deposition inh inactive, ERp5 inh inactive and FGF22 binding inactive.
`O=C(NC(=S)Nc1ccc(CN2CCOCC2)cc1)c1ccco1` gave ARNT-TACC3 inh inactive, MLL AF4-AF9 inh inactive, FN deposition inh inactive, PDI turbidity inactive and FGF22 binding inactive.
Screening Cc1ccc2nc(-c3ccccn3)c(Nc3ccccc3C)n2c1 returned ARNT-TACC3 inh 64, MLL AF4-AF9 inh inactive, FN deposition inh inactive, ERp5 inh inactive, PDI turbidity inactive and FGF22 binding inactive.
For COc1ccc(-c2cc(C(=O)Nc3ccc(OC)cc3OC)no2)cc1 the results were ARNT-TACC3 inh inactive, MLL AF4-AF9 inh inactive, FN deposition inh inactive, ERp5 inh inactive, PDI turbidity inactive and FGF22 binding inactive.
For O=C(C[C@H]1CC[C@H](NC(=O)CN2CCOCC2)[C@H](CO)O1)NCc1cccc(F)c1 the results were ARNT-TACC3 inh inactive, MLL AF4-AF9 inh inactive, FN deposition inh inactive, ERp5 inh inactive and FGF22 binding inactive.
CC(C)(C)c1nnc(N/N=C/c2ccccc2)n(N)c1=O was read as ARNT-TACC3 inh inactive, FN deposition inh inactive and PDI turbidity inactive.
CCOC(=O)C1(Cc2cccc(OC)c2)CCN(CCO)CC1 was read as ARNT-TACC3 inh inactive, MLL AF4-AF9 inh inactive, ERp5 inh inactive, PDI turbidity inactive and FGF22 binding 43.5.
